The source made the active and inactive calls. No cut-off for these calls is given here.
Tests used:
[1] = system: HCT-116; test: Antiproliferative activity against human HCT-116 cells measured after 48 hrs by SRB assay; assay type: functional
How it was run: (§1)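 Cells seeded and cultured overnight, then exposed to a gradient of compound concentrations for 48 h in medium with 5% FBS. A time-zero plate was fixed with 10% TCA at drug addition. After treatment, cells were fixed with 10% TCA and stained with 0.4% SRB in 1% acetic acid. Bound dye was dissolved in 10 mM trizma base, absorbance read at 515 nm, and GI50 derived. Each experiment was run at least three times.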

[2] = system: NCI-H1975; test: Antiproliferative activity against human NCI-H1975 cells measured after 48 hrs by SRB assay; assay type: functional; how it was run: as §1
[3] = system: NCI-H460; test: Antiproliferative activity against human NCI-H460 cells measured after 48 hrs by SRB assay; assay type: functional; how it was run: as §1
[4] = system: A549; test: Antiproliferative activity against human A549 cells measured after 48 hrs by SRB assay; assay type: functional
How it was run: as §1, with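 “acid.” for “acid. Bound dye was dissolved in 10 mM trizma base, absorbance read at 515 nm, and GI50 derived.”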

[5] = target: Heat shock protein HSP 90-alpha (Homo sapiens, UniProt P07900); test: Inhibition of recombinant human full-length C-terminal Hsi-tagged HSP90alpha (1 to 732 residues) expressed in Escherichia coli measured after 2 to 3 hrs by FITC-labeled geldanamycin probe based fluorescence polarization assay
[6] = system: A549; test: Induction of apoptosis in human A549 cells assessed as increase in cleaved caspase 9 expression after 48 hrs by Western blot analysis; assay type: functional, cell-based
How it was run: (§2)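 Cells grown in RPMI 1640 with 10% FBS were left to attach overnight, then exposed to compound at stated concentrations for 48 h. Lysates were immunoblotted for cleaved PARP, γH2AX and cleaved caspase-3, -8 and -9. Each experiment was done at least three times.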

[7] = system: NCI-H1975; test: Cell cycle arrest in human NCI-H1975 cells assessed as accumulation at sub-G1 phase at 0.075 to 1.25 uM measured after 48 hrs by propidium iodide staining based flow cytometry; assay type: functional; conditions: dose 0.075-1.25 µM
How it was run: (§3)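 Cells in RPMI 1640 with 10% FBS, 37 °C, 5% CO2; 2.5×10^5/well, treated with DMSO or compound. Washed in PBS, fixed overnight in ice-cold 70% EtOH at -20 °C, stained in PBS with propidium iodide 80 µg/ml, Triton X-100 0.1% and RNase A 100 µg/ml. DNA content measured by FACScan; sub-G1 fraction quantified; means ± S.D., ≥3 independent experiments.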

[8] = system: NCI-H1975; test: Inhibition of HSP90 in human NCI-H1975 cells assessed as down regulation of AKT expression at 0.075 to 1.25 uM after 24 hrs by Western blot analysis; assay type: cell-based; conditions: dose 0.075-1.25 µM
[9] = system: NCI-H1975; test: Inhibition of HSP90 in human NCI-H1975 cells assessed as upregulation of HSP70 expression at 0.075 to 1.25 uM after 24 hrs by Western blot analysis; assay type: cell-based; conditions: dose 0.075-1.25 µM
[10] = system: A549; test: Induction of apoptosis in human A549 cells assessed as increase in cleaved PARP expression after 48 hrs by Western blot analysis; assay type: functional, cell-based; how it was run: as §2
[11] = system: A549; test: Cell cycle arrest in human A549 cells assessed as accumulation at sub-G1 phase at 0.15 to 2.5 uM measured after 48 hrs by propidium iodide staining based flow cytometry; assay type: functional; conditions: dose 0.15-2.5 µM; how it was run: as §3
[12] = system: NCI-H1975; test: Induction of apoptosis in human NCI-H1975 cells assessed as increase in cleaved PARP expression after 48 hrs by Western blot analysis; assay type: functional, cell-based; how it was run: as §2
[13] = system: A549; test: Inhibition of HSP90 in human A549 cells assessed as upregulation of HSP70 expression at 0.075 to 1.25 uM after 24 hrs by Western blot analysis; assay type: cell-based; conditions: dose 0.075-1.25 µM
[14] = system: A549; test: Inhibition of HSP90 in human A549 cells assessed as down regulation of AKT expression at 0.075 to 1.25 uM after 24 hrs by Western blot analysis; assay type: cell-based; conditions: dose 0.075-1.25 µM
[15] = system: HCT-116; test: Inhibition of colony formation in human HCT-116 cells at 0.009 to 0.018 uM measured after 24 hrs by crystal violet staining based assay; assay type: functional, cell-based; conditions: dose 0.009-0.018 µM
How it was run: (§4)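 Cells at 5×10^3/well, exposed to DMSO or compound for 24 h. Drug was washed out, and cells were trypsinized, replated and grown for 10 days. Colonies were fixed and stained with crystal violet (0.5% in 70% EtOH) and counted as % of control. Repeated at least twice.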

[16] = system: NCI-H1975; test: Inhibition of HSP90 in human NCI-H1975 cells assessed as down regulation of EGFR expression at 0.075 to 1.25 uM after 24 hrs by Western blot analysis; assay type: cell-based; conditions: dose 0.075-1.25 µM
[17] = system: HCT-116; test: Potency index, ratio of BIIB021 IC50 to test compound IC50 for human HCT-116 cells; assay type: functional
[18] = system: A549; test: Induction of apoptosis in human A549 cells assessed as increase in cleaved caspase 3 expression after 48 hrs by Western blot analysis; assay type: functional, cell-based; how it was run: as §2
[19] = system: A549; test: Inhibition of HSP90 in human A549 cells assessed as down regulation of EGFR expression at 0.075 to 1.25 uM after 24 hrs by Western blot analysis; assay type: cell-based; conditions: dose 0.075-1.25 µM
[20] = system: NCI-H1975; test: Inhibition of colony formation in human NCI-H1975 cells at 0.009 to 0.018 uM measured after 24 hrs by crystal violet staining based assay; assay type: functional, cell-based; conditions: dose 0.009-0.018 µM; how it was run: as §4
[21] = system: A549; test: Induction of apoptosis in human A549 cells assessed as increase in activated gamma H2AX expression after 48 hrs by Western blot analysis; assay type: functional, cell-based; how it was run: as §2
[22] = system: NCI-H1975; test: Induction of apoptosis in human NCI-H1975 cells assessed as increase in cleaved caspase 8 expression after 48 hrs by Western blot analysis; assay type: functional, cell-based; how it was run: as §2
[23] = system: A549; test: Induction of apoptosis in human A549 cells assessed as increase in cleaved caspase 8 expression after 48 hrs by Western blot analysis; assay type: functional, cell-based; how it was run: as §2
[24] = system: NCI-H1975; test: Induction of apoptosis in human NCI-H1975 cells assessed as increase in cleaved caspase 9 expression after 48 hrs by Western blot analysis; assay type: functional, cell-based; how it was run: as §2
[25] = system: NCI-H1975; test: Induction of apoptosis in human NCI-H1975 cells assessed as increase in activated gamma H2AX expression after 48 hrs by Western blot analysis; assay type: functional, cell-based; how it was run: as §2
[26] = system: A549; test: Inhibition of colony formation in human A549 cells at 0.009 to 0.018 uM measured after 24 hrs by crystal violet staining based assay; assay type: functional, cell-based; conditions: dose 0.009-0.018 µM; how it was run: as §4
[27] = system: NCI-H1975; test: Induction of apoptosis in human NCI-H1975 cells assessed as increase in cleaved caspase 3 expression after 48 hrs by Western blot analysis; assay type: functional, cell-based; how it was run: as §2

COc1c(C)cnc(Cn2cnc3c(Cl)nc(N)nc32)c1C [BIIB021]
GI50 [1]: 150 nM
GI50 [2]: 200 nM
GI50 [3]: 210 nM

CCNC(=O)c1noc(-c2cc(C(C)C)c(O)cc2O)c1-c1ccc(CN2CCOCC2)cc1 [LUMINESPIB]
GI50 [4]: 10 nM
GI50 [2]: 20 nM
GI50 [3]: 30 nM

CC(C)c1cc(C(=O)Nc2ccc(Cn3c(=O)c(F)cn(C4CCCO4)c3=O)cc2)c(O)cc1O (stereo not drawn)
GI50 [1]: > 10000 nM
IC50 [5]: > 1000 nM
GI50 [4]: > 10000 nM
GI50 [2]: > 10000 nM
GI50 [3]: > 10000 nM

CC(C)c1cc(C(=O)N(Cc2ccccc2)c2ccc(Cn3c(=O)c(F)cn(C4CCCO4)c3=O)cc2)c(O)cc1O (stereo not drawn)
GI50 [1]: 780 nM
IC50 [5]: 45.3 nM
GI50 [4]: 800 nM
GI50 [2]: 160 nM
GI50 [3]: 400 nM

CCN(C(=O)c1cc(C(C)C)c(O)cc1O)c1ccc(Cn2c(=O)c(F)cn(C3CCCO3)c2=O)cc1 (stereo not drawn)
Activity [6]: Dose-dependent effect
Activity [7]: Active
inhibition [8]: Active
GI50 [1]: 10 nM
inhibition [9]: Active
Activity [10]: Dose-dependent effect
Activity [11]: Active
Activity [12]: Dose-dependent effect
inhibition [13]: Active
inhibition [14]: Active
inhibition [15]: Active
inhibition [16]: Active
Ratio IC50 [17]: 15
IC50 [5]: 27.8 nM
Activity [18]: Dose-dependent effect
GI50 [4]: 70 nM
inhibition [19]: Active
GI50 [2]: 40 nM
GI50 [3]: 60 nM
inhibition [20]: Active
Activity [21]: Dose-dependent effect
Activity [22]: Dose-dependent effect
Activity [23]: Dose-dependent effect
Activity [24]: Dose-dependent effect
Activity [25]: Dose-dependent effect
inhibition [26]: Active
Activity [27]: Dose-dependent effect

COc1ccc(CN(C(=O)c2cc(C(C)C)c(O)cc2O)c2ccc(Cn3c(=O)c(F)cn(C4CCCO4)c3=O)cc2)cc1 (stereo not drawn)
GI50 [1]: 720 nM
IC50 [5]: 58.8 nM
GI50 [4]: 920 nM
GI50 [2]: 230 nM
GI50 [3]: 390 nM

CCCN(C(=O)c1cc(C(C)C)c(O)cc1O)c1ccc(Cn2c(=O)c(F)cn(C3CCCO3)c2=O)cc1 (stereo not drawn)
GI50 [1]: 960 nM
IC50 [5]: 48.2 nM
GI50 [4]: 650 nM
GI50 [2]: 340 nM
GI50 [3]: 520 nM

O=c1[nH]cc(F)c(=O)[nH]1 [FLUOROURACIL]
GI50 [1]: > 10000 nM
GI50 [4]: 19800 nM

CC(C)c1cc(-c2n[nH]c(=O)n2-c2ccc3c(ccn3C)c2)c(O)cc1O [GANETESPIB]
GI50 [1]: 150 nM

C=CCN(C(=O)c1cc(C(C)C)c(O)cc1O)c1ccc(Cn2c(=O)[nH]cc(F)c2=O)cc1
GI50 [1]: 80 nM
IC50 [5]: 48 nM
GI50 [4]: 100 nM
GI50 [2]: 50 nM
GI50 [3]: 70 nM

CCN(C(=O)c1cc(C(C)C)c(O)cc1O)c1ccc(Cn2c(=O)[nH]cc(F)c2=O)cc1
GI50 [1]: 30 nM
IC50 [5]: 44.9 nM
GI50 [4]: 40 nM
GI50 [2]: 30 nM
GI50 [3]: 30 nM

C#CCN(C(=O)c1cc(C(C)C)c(O)cc1O)c1ccc(Cn2c(=O)[nH]cc(F)c2=O)cc1
GI50 [1]: 40 nM
IC50 [5]: 54.4 nM
GI50 [4]: 30 nM
GI50 [2]: 20 nM
GI50 [3]: 70 nM

CC(C)c1cc(C(=O)N(C)c2ccc(Cn3c(=O)c(F)cn(C4CCCO4)c3=O)cc2)c(O)cc1O (stereo not drawn)
GI50 [1]: 120 nM
IC50 [5]: 40.9 nM
GI50 [4]: 90 nM
GI50 [2]: 60 nM
GI50 [3]: 70 nM

O=c1[nH]c(=O)n(C2CCCO2)cc1F (stereo not drawn) [TEGAFUR]
GI50 [1]: > 10000 nM
GI50 [4]: > 50000 nM

CC(C)c1cc(C(=O)N(Cc2ccc(Cl)cc2)c2ccc(Cn3c(=O)c(F)cn(C4CCCO4)c3=O)cc2)c(O)cc1O (stereo not drawn)
GI50 [1]: 700 nM
IC50 [5]: 54.7 nM
GI50 [4]: 560 nM
GI50 [2]: 160 nM
GI50 [3]: 460 nM

CC(C)c1cc(C(=O)N(Cc2ccc(C#N)cc2)c2ccc(Cn3c(=O)c(F)cn(C4CCCO4)c3=O)cc2)c(O)cc1O (stereo not drawn)
GI50 [1]: 410 nM
IC50 [5]: 45.3 nM
GI50 [4]: 350 nM
GI50 [2]: 130 nM
GI50 [3]: 200 nM
